Data reported in ChEMBL document CHEMBL5390247, “Aryl azoles based scaffolds for disrupting tumor microenvironment” (Bioorg Med Chem, 2023).
Activity calls are given as the source filed them. No cut-off for these calls is given here.

Assays:
[1] = Toxicity against interferon gamma-stimulated human THP-1 monocyte cells co-cultured with human HT-29 cells assessed as reduction in cell viability at 100 uM incubated for 48 hrs by flow cytometry analysis; type: cell-based; conditions: thp-1, 48 h
Outline: (§1)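 HT-29 cells at 10^5/well seeded and grown 24 h. Medium then replaced with medium containing IFN-γ (10 ng/ml), 5 × 10^5 THP-1 cells/well and compound at 100 µM; DMSO used as control. After 48 h, THP-1 cells collected from supernatant and cancer cells by trypsinisation. Both fixed in 4% paraformaldehyde and counted by flow cytometry relative to control.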

HT-29 [2] = assay: Immunomodulatory activity in human HT-29 cells co-cultured with interferon gamma-stimulated THP-1 cells assessed as cell viability at 100 uM incubated for 48 hrs by flow cytometry analysis relative to control; type: functional; conditions: read-out: Activity; outline: as §1
HT-29 [3] = assay: Immunomodulatory activity in human HT-29 cells co-cultured with interferon gamma-stimulated THP-1 cells assessed as relative CD-47 protein expression in membrane at 100 uM incubated for 48 hrs by flow cytometry analysis relative to control; type: functional
HT-29 [4] = assay: Immunomodulatory activity in human HT-29 cells co-cultured with interferon gamma-stimulated THP-1 cells assessed as relative PD-L1 protein expression in membrane at 100 uM incubated for 48 hrs by flow cytometry analysis relative to control; type: functional
HT-29 [5] = assay: Antiproliferative activity against human HT-29 cells assessed as relative PD-L1 protein expression in membrane at 100 uM incubated for 48 hrs by flow cytometry analysis relative to control; type: functional
HT-29 [6] = assay: Antiproliferative activity against human HT-29 cells assessed as relative PD-L1 protein expression in whole cell at 100 uM incubated for 48 hrs by flow cytometry analysis relative to control; type: functional
HT-29 [7] = assay: Antiproliferative activity against human HT-29 cells assessed as relative c-Myc protein expression at 100 uM incubated for 48 hrs by flow cytometry analysis relative to control; type: functional
HT-29 [8] = assay: Antiproliferative activity against human HT-29 cells assessed as relative VEGFR-2 protein expression in membrane at 100 uM incubated for 48 hrs by flow cytometry analysis relative to control; type: functional
HT-29 [9] = assay: Antiproliferative activity against human HT-29 cells assessed as relative VEGFR-2 protein expression in whole cell at 100 uM incubated for 48 hrs by flow cytometry analysis relative to control; type: functional
HT-29 [10] = assay: Immunomodulatory activity in human HT-29 cells co-cultured with interferon gamma-stimulated THP-1 cells assessed as reduction in number of cells at 100 uM incubated for 48 hrs; type: functional, cell-based; outline: as §1
HT-29 [11] = assay: Immunomodulatory activity in human HT-29 cells co-cultured with interferon gamma-stimulated THP-1 cells assessed as induction of morphological changes by measuring cell shrinkage at 100 uM incubated for 48 hrs; type: functional, cell-based
Outline: (§2)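 HT-29 cells co-cultured with IFN-γ-stimulated THP-1 cells and treated 48 h with compounds at 100 µM, with DMSO as control. Cell shrinkage and rounded morphology assessed by microscopy images.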

HT-29 [12] = assay: Immunomodulatory activity in human HT-29 cells co-cultured with interferon gamma-stimulated THP-1 cells assessed as induction of morphological changes by measuring rounded cell morphology at 100 uM incubated for 48 hrs; type: functional, cell-based; outline: as §2
HT-29 [13] = assay: Immunomodulatory activity in human HT-29 cells co-cultured with interferon gamma-stimulated THP-1 cells assessed as inhibition of cell growth at 100 uM incubated for 48 hrs by flow cytometry analysis relative to control; type: functional; outline: as §1

| Compound | Activity [1] | viability at 100 µM (HT-29 [2]) | Activity (HT-29 [3]) | Activity (HT-29 [4]) | Activity (HT-29 [5]) | Activity (HT-29 [6]) | Activity (HT-29 [7]) | Activity (HT-29 [8]) | Activity (HT-29 [9]) | Activity (HT-29 [10]) | Activity (HT-29 [11]) | Activity (HT-29 [12]) | inhibition at 100 µM (HT-29 [13]) |
| --- | --- | --- | --- | --- | --- | --- | --- | --- | --- | --- | --- | --- | --- |
| Nc1cccc(-c2cn(Cc3ccccc3)nn2)c1 | Non-Toxic | 78% | 103% | 109% |  |  |  |  |  |  |  |  |  |
| COc1ccc(Cn2cc(-c3cccc(N)c3)nn2)cc1 | Non-Toxic | 40% | 82% | 113% |  |  |  |  |  |  |  |  |  |
| COc1ccccc1Cn1cc(-c2cccc(N)c2)nn1 | Non-Toxic | 62% | 62% | 114% |  |  |  |  |  |  |  |  |  |
| Nc1cccc(-c2nnn(Cc3ccccc3)n2)c1 | Non-Toxic | 64% | 104% | 104% |  |  |  |  |  |  |  |  |  |
| COc1ccc(Cn2nnc(-c3cccc([N+](=O)[O-])c3)n2)cc1 | Non-Toxic | 35% | 96% | 102% | 84% | 89% | >100% | 88% | 39% | Active | Active | Active |  |
| Cc1ccc(Cn2cc(-c3cccc(N)c3)nn2)cc1 | Non-Toxic | 73% | 101% | 144% |  |  |  |  |  |  |  |  |  |
| O=[N+]([O-])c1cccc(-c2nnn(Cc3ccccc3)n2)c1 | Non-Toxic | 32% | 71% | 150% | 66% | >100% | 82% | >100% | >100% |  |  |  |  |
| O=[N+]([O-])c1cccc(-c2nnn(Cc3ccccc3Br)n2)c1 | Non-Toxic | 43% | 85% | 94% | >100% | 97% | 90% | >100% | 75% |  |  |  |  |
| COc1cccc(Cn2nnc(-c3cccc([N+](=O)[O-])c3)n2)c1 | Non-Toxic | 40% | 77% | 88% | 83% | >100% | 75% | >100% | 42% | Active | Active | Active |  |
| Cc1ccccc1Cn1cc(-c2cccc(N)c2)nn1 | Non-Toxic | 74% | 87% | 120% |  |  |  |  |  |  |  |  |  |
| Nc1cccc(-c2cn(Cc3ccccc3Br)nn2)c1 | Non-Toxic | 35% | 75% | 110% |  |  |  |  |  |  |  |  |  |
| COc1cccc(Cn2nnc(-c3cccc(N)c3)n2)c1 | Non-Toxic | 66% | 78% | 84% | >100% | >100% | 86% | 76% | >100% | Active | Active | Active |  |
| Cc1ccccc1Cn1nnc(-c2cccc([N+](=O)[O-])c2)n1 | Non-Toxic | 56% | 75% | 165% | 64% | 94% | 91% | >100% | 72% |  |  |  |  |
| Cc1ccc(Cn2nnc(-c3cccc([N+](=O)[O-])c3)n2)cc1 | Non-Toxic | 22% | 88% | 168% | 63% | 92% | 78% | >100% | 65% |  |  |  | > 70% |
| COc1ccccc1Cn1nnc(-c2cccc(N)c2)n1 | Non-Toxic | 54% | 77% | 92% | 97% | >100% | 97% | 99% | >100% | Active | Active | Active |  |
| Cc1cccc(Cn2cc(-c3cccc(N)c3)nn2)c1 | Non-Toxic | 44% | 86% | 114% |  |  |  |  |  |  |  |  |  |
| Cc1ccccc1Cn1nnc(-c2cccc(N)c2)n1 | Non-Toxic | 25% | 75% | 103% |  |  |  |  |  |  |  |  | > 70% |
| Nc1cccc(-c2cn(Cc3cccc(Br)c3)nn2)c1 | Non-Toxic | 9% | 95% | 137% |  |  |  |  |  |  |  |  | > 90% |
| COc1cccc(Cn2cc(-c3cccc(N)c3)nn2)c1 | Non-Toxic | 33% | 89% | 113% |  |  |  |  |  |  |  |  |  |
| Cc1cccc(Cn2nnc(-c3cccc([N+](=O)[O-])c3)n2)c1 | Non-Toxic | 42% | 73% | 166% | 65% | 97% | 89% | >100% | 84% |  |  |  |  |
| O=[N+]([O-])c1cccc(-c2nnn(Cc3cccc(Cl)c3)n2)c1 | Non-Toxic | 90% | 95% | 136% | >100% | 90% | >100% | 97% | >100% |  |  |  |  |
| COc1ccccc1Cn1nnc(-c2cccc([N+](=O)[O-])c2)n1 | Non-Toxic | 65% | 85% | 93% | 89% | 92% | 86% | >100% | 55% | Active | Active | Active |  |
| O=[N+]([O-])c1cccc(-c2nnn(Cc3cccc(Br)c3)n2)c1 | Non-Toxic | 31% | 93% | 106% | >100% | 88% | 76% | 100% | 60% |  |  |  | > 70% |
